Results of several laboratories.
Lines come from different studies, so protocols differ.
Observed: cell growth or viability

SMILES | cell line | method | time | IC50
Cc1ccc(CNC(=S)N/N=C/c2ccc(N3CCC(O)CC3)cc2)cc1 | BEAS-2B | MTT | 24 h | 15.9 µM
Cc1nc2ccc(-c3ccc(F)cc3)cc2c(O)c1C(=O)O | MDA-MB-468 | MTT | 48 h | ≥ 100 µM
CC(C)CNC(=S)N/N=C/c1ccc(N2CCC(O)CC2)cc1 | BEAS-2B | MTT | 24 h | 10.8 µM
CCOC(=O)c1c(C)nc2ccc(-c3ccc(F)cc3F)cc2c1O | MDA-MB-468 | MTT | 48 h | 8 µM
c1ccc(Cc2nnc(-c3nn(Cc4ccccc4)c4ccccc34)o2)cc1 | human Fibroblast | – | 48 h | 635 µM
COc1cc(C2C3=C(COC3=O)N(CCO)c3cc4c(cc32)CCC4)cc(OC)c1OC (stereo not drawn) | MDA-MB-468 | ATP luminescence | 48 h | 0.1 µM
C/C(=N\c1nc(N)nc(/N=C(\C)c2c(O)c3ccccc3oc2=O)n1)c1c(O)c2ccccc2oc1=O | BEAS-2B | MTT | 48 h | 64.3 µM
Fc1ccc2c(-c3nnc(Cc4ccccc4)s3)nn(Cc3ccc(Cl)cc3Cl)c2c1 | human Fibroblast | – | 48 h | 191 µM
CC(=O)N1CCC(Nc2cc(C(=O)NC[C@H](O)CN3CCc4ccccc4C3)ncn2)CC1 | MDA-MB-435S | CCK-8 | 72 h | > 100 µM
CCOC(=O)c1c(C)nc2ccc(-c3cccc(F)c3)cc2c1O | MDA-MB-468 | MTT | 48 h | 4 µM
Cc1sc2c(c1C)C(c1ccc(Cl)cc1)=N[C@@H](CC(=O)NCCCCNC(=O)COc1cccc3c1C(=O)N(C1CCC(=O)NC1=O)C3=O)c1nnc(C)n1-2 (stereo partly drawn) | KATO III | CCK-8 | 72 h | > 10 µM
OC1CCN(c2ccc(/C=N/NC(=S)Nc3ccccc3)cc2)CC1 | BEAS-2B | MTT | 24 h | 18.9 µM
CN1CCC(NC2CCc3[nH]c4c(C(N)=O)ccc(-c5ccccc5Cl)c4c3C2)CC1 (stereo not drawn) | RBE | – | 96 h | 0.00146 µM
C/C(=N\CCNCCNCC/N=C(\C)c1c(O)c2ccccc2oc1=O)c1c(O)c2ccccc2oc1=O | BEAS-2B | MTT | 48 h | 4.11 µM
CCOC(=O)c1c(C)nc2ccc(-c3ccc(F)c(F)c3)cc2c1O | MDA-MB-468 | MTT | 48 h | 4 µM
FC(F)(F)c1ccc(-c2noc(-c3nn(Cc4ccc(Cl)cc4Cl)c4ccccc34)n2)cc1 | human Fibroblast | – | 48 h | 130 µM
Cc1cnc(Cn2nc(-c3ccc(CO)o3)c3ccccc32)s1 | RBE | ATP luminescence | – | 1.05 µM
Cc1noc(-c2nn(Cc3ccc(Cl)cc3Cl)c3ccccc23)n1 | human Fibroblast | – | 48 h | 148 µM

SMILES | cell line | method | time | IC50
NCc1ccc(-c2nn(Cc3ccccc3)c3ccccc23)o1 | RBE | ATP luminescence | – | 2.4 µM
Cc1nc2ccc(-c3ccc(F)cc3F)cc2c(O)c1C(=O)O | MDA-MB-468 | MTT | 48 h | ≥ 100 µM
CC1c2ccccc2CCN1c1ccc(CO)c(Cl)c1 (stereo not drawn) | RBE | ATP luminescence | – | < 0.2 µM
Fc1ccc2c(-c3ncc(-c4ccccc4)o3)nn(Cc3ccccc3)c2c1 | human Fibroblast | – | 48 h | 198 µM
OCc1ccc(-c2nn(-c3ccccc3)c3ccccc23)o1 | RBE | ATP luminescence | – | 4.27 µM
OC1CCN(c2ccc(/C=N/NC(=S)NCc3ccc(Cl)cc3)cc2)CC1 | BEAS-2B | MTT | 24 h | 13.4 µM
OCn1cncn1 | BEAS-2B | MTT | 24 h | > 800 µM
CC(O)c1ccc(-c2nn(Cc3ccccc3)c3ccccc23)o1 (stereo not drawn) | RBE | ATP luminescence | – | 6.92 µM
Fc1ccc2c(-c3nnc(Cc4ccccc4)s3)nn(Cc3ccccc3)c2c1 | human Fibroblast | – | 48 h | 605 µM
OCc1ccc(-c2nn(Cc3cccnc3)c3cccnc23)o1 | RBE | ATP luminescence | – | 5.01 µM
COc1cccc2c1C(=O)c1c(O)c3c(c(O)c1C2=O)C[C@@](O)(C(=O)CO)C[C@@H]3O[C@H]1C[C@H](N)[C@H](O)[C@H](C)O1 | BEAS-2B | MTT | 48 h | 4.08 µM
COc1ccc(Cn2nc(-c3ccc(CO)o3)c3ccccc32)cc1 | RBE | ATP luminescence | – | 1.12 µM
CC(=O)ON=C1C=CC(=C(C#N)c2ccccc2)C=C1 | human Fibroblast | MTT | 48 h | 20.3 µg/mL
OC1CCN(c2ccc(/C=N/NC(=S)Nc3ccc(F)cc3)cc2)CC1 | BEAS-2B | MTT | 24 h | 29.1 µM
C/C(=N\N=C(/C)c1c(O)c2ccccc2oc1=O)c1c(O)c2ccccc2oc1=O | BEAS-2B | MTT | 48 h | 29.6 µM
COc1cccc2c1C(=O)c1c(O)c3c(c(O)c1C2=O)C[C@@](O)(C(=O)CO)C[C@@H]3O[C@H]1C[C@H](N)[C@H](O)[C@H](C)O1 | RBE | – | 96 h | 0.0214 µM
OCc1ccc(-c2nn(Cc3ccccn3)c3ccccc23)o1 | RBE | ATP luminescence | – | 0.302 µM
COc1ccc2c(-c3ncc(-c4ccccc4)o3)nn(Cc3ccccc3)c2c1 | human Fibroblast | – | 48 h | 89.9 µM
